Screening results deposited in PubChem BioAssay by several laboratories.
MsrA inhibitor: bovine MsrA inhibition; hit rate 0.75% among 360,000; purified bovine MsrA, absorbance read-out; inhibition, % at 15.5 µM; in the data active means inhibition above about 4.5%
SKN-1 block: blocks SKN-1 activity in C. elegans. C. elegans VP596 Pgst-4::GFP/RFP ratio, acrylamide-induced, 24 h. inhibition, % at 21.8 µM. hit rate 0.49% among 360,000;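 active means interference check ratio from 0.5 to 1.5 plus GFP to RFP signal ratio inhibition reaching or exceeding a fixed threshold, cut at about 30% in these data, passing the limit was not always enough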
MT1-MMP act inh: inhibitors of human MT1-MMP activation; HT1080 RFP-PRO-GFP cells, GFP/RFP ratio fluorescence, overnight; percent of plate control window, DMSO zero; GFP/RFP ratio change, % at 20 µM; hit rate 0.061% among 360,000; AID 651647;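 active means GFP/RFP ratio change of at least 30% with cell ATP level not reduced by more than half and red fluorescence within 50% of control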
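Assay system – RFP-PRO-GFP reporter HT1080 cells · Compound dosing – single dose of 20 µM compound, 1% DMSO final · Incubation – overnight compound exposure at 37 °C · Measure – GFP/RFP fluorescence ratio · Benchmarks – DMSO wells and RFP-L50D-GFP cells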
MsrA act: activators of bovine methionine sulfoxide reductase A; purified bovine MsrA, absorbance read-out; activation, % at 10.6 µM; hit rate 0.3% among 360,000; in the data active means activation above about 7.5%
p-CIP stab down: compounds decreasing mouse p/CIP protein stability | Q05BA5 | F442A p/CIP-EGFP cells, EGFP fluorescence, 16 h | decrease of EGFP signal, % at 10 µM | hit rate 0.01% among 290,000;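 active means EGFP signal decrease of at least 30% at 10 µM or well 3 SD below plate mean, unless failing retest; inactive means the rest, including hits failing retest or dose response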
Target sequence (Q05BA5 1-1403): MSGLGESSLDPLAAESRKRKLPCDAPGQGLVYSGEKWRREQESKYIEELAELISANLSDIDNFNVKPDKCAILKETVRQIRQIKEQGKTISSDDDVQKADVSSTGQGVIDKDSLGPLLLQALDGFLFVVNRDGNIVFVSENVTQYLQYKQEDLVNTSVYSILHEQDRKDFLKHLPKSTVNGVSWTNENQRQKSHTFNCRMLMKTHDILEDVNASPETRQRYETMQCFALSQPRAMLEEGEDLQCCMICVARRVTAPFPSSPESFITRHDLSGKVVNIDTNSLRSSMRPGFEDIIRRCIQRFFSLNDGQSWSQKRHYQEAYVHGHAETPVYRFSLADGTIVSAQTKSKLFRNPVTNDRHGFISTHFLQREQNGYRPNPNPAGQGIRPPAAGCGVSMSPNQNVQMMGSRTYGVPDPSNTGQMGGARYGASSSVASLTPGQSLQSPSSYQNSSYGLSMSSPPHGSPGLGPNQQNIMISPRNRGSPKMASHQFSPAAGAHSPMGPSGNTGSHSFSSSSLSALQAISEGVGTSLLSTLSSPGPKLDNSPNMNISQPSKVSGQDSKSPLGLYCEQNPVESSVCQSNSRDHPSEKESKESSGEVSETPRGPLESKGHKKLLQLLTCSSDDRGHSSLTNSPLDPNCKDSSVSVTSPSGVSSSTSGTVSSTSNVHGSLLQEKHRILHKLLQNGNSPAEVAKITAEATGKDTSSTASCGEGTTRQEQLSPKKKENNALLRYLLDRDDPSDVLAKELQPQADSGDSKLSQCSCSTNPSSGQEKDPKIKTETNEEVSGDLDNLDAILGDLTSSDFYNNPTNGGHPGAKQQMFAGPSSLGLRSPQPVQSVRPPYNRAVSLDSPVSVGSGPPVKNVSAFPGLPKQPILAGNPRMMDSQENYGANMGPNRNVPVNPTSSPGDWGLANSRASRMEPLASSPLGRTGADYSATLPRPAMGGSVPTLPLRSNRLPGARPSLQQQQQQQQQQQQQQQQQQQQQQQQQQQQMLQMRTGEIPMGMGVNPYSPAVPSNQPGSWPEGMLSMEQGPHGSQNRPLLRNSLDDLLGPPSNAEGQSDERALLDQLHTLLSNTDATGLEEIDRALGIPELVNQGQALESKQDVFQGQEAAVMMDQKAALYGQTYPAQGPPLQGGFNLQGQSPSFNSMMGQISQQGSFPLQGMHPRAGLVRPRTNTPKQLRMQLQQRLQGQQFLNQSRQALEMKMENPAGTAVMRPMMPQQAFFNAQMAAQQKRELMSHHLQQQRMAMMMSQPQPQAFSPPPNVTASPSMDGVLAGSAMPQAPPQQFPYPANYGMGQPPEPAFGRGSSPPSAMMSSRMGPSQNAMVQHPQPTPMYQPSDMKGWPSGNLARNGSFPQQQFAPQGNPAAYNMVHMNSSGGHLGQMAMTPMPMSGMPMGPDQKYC
MsrA act confirm: confirmation of bovine methionine sulfoxide reductase A activators | shares compounds with MsrA act | AID 602270 | activation, % at 10.6 µM | purified bovine MsrA, absorbance read-out | hit rate 12% among 1,000; in the data active means activation above about 4%;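 further: enzyme coupled to thioredoxin and thioredoxin reductase with NADPH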
Large screens that a line does not name were inactive (follow-up assays come after a bar, where shown). Only some compounds are listed: those with a hit (about 1.6% of all), similar ones and a draw of the others.

Cc1ccc2nc(-c3ccco3)c(Cc3ccccc3C(F)(F)F)n2c1	none (no result: SKN-1 block, MT1-MMP act inh, MsrA act, p-CIP stab down)
CC(C)NC(=O)N(C)C[C@@H]1OCc2cn(nn2)CCCC(=O)N([C@H](C)CO)C[C@H]1C	MsrA act 13 (no result: p-CIP stab down) | MsrA act confirm inactive
CCc1ccc2c(c1)c1nc(C)sc1n2CC	MsrA act 26 | MsrA act confirm inactive
Cc1ccc(C(=O)c2nc3c(n2O)CCCC3)cc1	none
CC(=O)C1=C(C)N(Cc2ccc(F)cc2)C(=S)NC1c1ccc(Cl)cc1 (stereo not drawn)	none (no result: SKN-1 block, MT1-MMP act inh, MsrA act, p-CIP stab down)
COc1cccc(NC(=O)CN(C)C(=O)CCNC(=O)c2ccccc2Cl)c1	MsrA act 8.0 (no result: p-CIP stab down) | MsrA act confirm inactive
O=C(NCCO)c1cccc(Nc2nc(-c3ccccc3)c3cc(Cl)ccc3n2)c1	MsrA act 17 | MsrA act confirm inactive
C[C@@H]1CN([C@H](C)CO)C(=O)CCCn2nncc2CO[C@@H]1CN(C)S(=O)(=O)c1ccc2c(c1)OCCCO2	MsrA act 12 (no result: p-CIP stab down) | MsrA act confirm inactive
O=C(NCSc1ccnc(SCNC(=O)c2ccccc2)n1)c1ccccc1	MsrA act 11 | MsrA act confirm inactive
Cc1ccc(CSc2ccc(-c3ccco3)nn2)cc1	none
CCOc1cc(/C=C2\C(=O)ON=C2c2ccccc2)cc(Br)c1O	none
COc1cc(C(=O)NCc2ccccc2)cc(Br)c1OC	MsrA act 10 | MsrA act confirm inactive
C[C@H](c1ccccc1)N1C[C@@H](COCc2ccccc2)Oc2cccc(Oc3ccc(F)cc3)c2S1(=O)=O	none (no result: SKN-1 block, MT1-MMP act inh, MsrA act, p-CIP stab down)
CC(=O)NNC(=S)NC(=O)c1ccccc1	MsrA act 8.3 | MsrA act confirm inactive
Cc1nnc(N/N=C/c2ccc(Br)cc2)n1N	MsrA act 34 | MsrA act confirm inactive
COC(=O)Cc1[nH]n(-c2nc3ccccc3s2)c(=O)c1C(C)=Nc1ccc(Cl)cc1	MsrA act 8.2 | MsrA act confirm inactive
Cc1cc(Nc2ccc(Cl)c(C(F)(F)F)c2)cc(=O)n1-c1ccc(Cl)c(C(F)(F)F)c1	none (no result: SKN-1 block, MT1-MMP act inh, MsrA act, p-CIP stab down)
COc1cc(NC(=O)CSCc2ccccc2)c(C(=O)O)cc1OC	MsrA act 10.0 | MsrA act confirm inactive
CCc1noc(C)c1C(=O)Nc1nc2c(C)cccc2s1	none (no result: p-CIP stab down)
S=c1nccc(-c2ccc(Cl)cc2)[nH]1	MsrA act 8.3 | MsrA act confirm inactive
CN(Cc1ccccc1F)c1ncnc2sccc12	MsrA act 14 | MsrA act confirm inactive
COC(=O)c1sccc1NC(=O)c1ccc(C)o1	none
Cc1cnc(N)c2c(=O)oc3ccccc3c12	none
O=C1/C(=C/c2ccccc2)SC(=S)N1CCCC(=O)N1CCCCC1CCO (stereo not drawn)	none
Nc1nccc(-c2cccs2)n1	none
CN(C)c1ccc(C=c2c3cc(O)ccc3n3c2cc(-c2ccccc2)[n+]3C)cc1	MsrA act 17 (no result: p-CIP stab down) | MsrA act confirm 8.1
Nc1cc2ccccc2cc1NS(=O)(=O)N1CCCCC1	none (no result: SKN-1 block, MT1-MMP act inh, MsrA act, p-CIP stab down)
CC(N=Cc1c(O)c2ccccc2oc1=O)C(=O)O (stereo not drawn)	none
Cc1cc(C)n(C(N)=NC(=O)c2ccccc2)n1	none (no result: p-CIP stab down)
OCc1ccccc1SSc1ccccc1CO	MsrA act 11 (no result: p-CIP stab down) | MsrA act confirm 6.4
O=S1(=O)N[C@@H](Cc2ccccc2)COc2cccc(N3CCCCC3)c21	none (no result: SKN-1 block, MT1-MMP act inh, MsrA act, p-CIP stab down)
CCOC(=O)c1c(C)[nH]c(C(=O)COC(=O)c2oc3ccccc3c2C)c1C	none
COc1ccc(OCc2cnc(Cl)s2)cc1	none
COC(=O)C1=C(C)N(Cc2ccccc2C(F)(F)F)C(=NCc2ccccc2)NC1c1cccc(F)c1 (stereo not drawn)	none (no result: SKN-1 block, MT1-MMP act inh, MsrA act, p-CIP stab down)
Nn1cnnc1N/N=C/c1ccc(Cl)c([N+](=O)[O-])c1	MsrA act 18 | MsrA act confirm inactive
Cc1cc(NC(=O)CCSc2nc(-c3ccco3)cc(C(F)(F)F)n2)n(-c2ccccc2)n1	MsrA act 18 | MsrA act confirm inactive
Cc1ccc(Cl)cc1NC(=O)OCCN(C)C(=O)Nc1cc(Cl)ccc1C	none (no result: SKN-1 block, MT1-MMP act inh, MsrA act, p-CIP stab down)
CCCCN1CC(N2CCCC2)CS1(=O)=O (stereo not drawn)	none (no result: SKN-1 block, MT1-MMP act inh, MsrA act, p-CIP stab down)
